Source: PubChem (several laboratories)
M18AAP inhibitor: PfM18AAP inhibitors, malaria aminopeptidase, primary screen, biochemical, QFRET, recombinant enzyme | H-Glu-NHMec fluorogenic cleavage | inhibition, % at 7.35 µM | hit rate 1.2% among 290,000 | AID 1822, 2009;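 active = inhibition above the campaign mean inhibition over all tested compounds plus 3 SD, cut at about 28% in these data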;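 note: 0% = plate median of test compound wells and 100% = 2 mM ZnCl2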
EBNA-1 inh: EBNA-1 DNA-binding inhibitors, primary screen, biochemical, fluorescence polarization; inhibition, % at 14.8 µM; hit rate 0.34% among 300,000; in the data active = inhibition above about 28%
HCV core dimer: inhibitors of HCV core protein dimerization, primary screen, biochemical, TR-FRET, high-throughput. TR-FRET GST/Flag-core106 dimerization, 1536-well. inhibition, % at 5 µM. hit rate 0.33% among 300,000;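 active = inhibition above the mean of all tested compounds plus 3 SD, set per screening campaign, cut at about 45% in these data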
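test system = GST/Flag-tagged HCV core106 proteins | probe or stimulus = Eu donor and XL665 acceptor anti-tag antibodies | times = compound-protein-antibody incubation 4 h at 22.5 °C | signal = TR-FRET, excitation 340 nm, emission 617 and 671 nm | measure = percent inhibition of core106 dimerization signal | controls = wells lacking GST-core106 and wells with excess unlabelled core106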
HCV NS3 hel inh: inhibitors of HCV NS3 helicase, primary screen, biochemical, Cy5 molecular beacon fluorescence; NS3 helicase DNA unwinding; AID 1800, 2009; Hepatitis C virus NS3 helicase; hit rate 0.56% among 290,000; inhibition, % at 10.9 µM;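 active = inhibition above the mean of all tested compounds plus 3 SD, set per campaign, cut at about 35% in these data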;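 note: 0% = DMSO wells and 100% = thioflavine S control wells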
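Compound dosing – single dose, 10.9 µM nominal final, DMSO 0.8% final · System – NS3 helicase fragment of HCV · Buffer or medium – MOPS pH 6.5, MgCl2, DTT, Tween20, BSA · Signal – Cy5 beacon fluorescence read at start and 1 h · Also added – annealed dual-labelled DNA beacon duplex, ATP-started · Schedule – 1 h at 25 °C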
ZTA DNA inh: ZTA (EBV) inhibition in EBNA-1 counter-screen | ZTA-DNA binding, fluorescence polarization | hit rate 0.15% among 320,000 | inhibition, % at 11 µM | AID 2234; in the data active = inhibition above about 33%
Target sequence (P03206 whole entry, looked up): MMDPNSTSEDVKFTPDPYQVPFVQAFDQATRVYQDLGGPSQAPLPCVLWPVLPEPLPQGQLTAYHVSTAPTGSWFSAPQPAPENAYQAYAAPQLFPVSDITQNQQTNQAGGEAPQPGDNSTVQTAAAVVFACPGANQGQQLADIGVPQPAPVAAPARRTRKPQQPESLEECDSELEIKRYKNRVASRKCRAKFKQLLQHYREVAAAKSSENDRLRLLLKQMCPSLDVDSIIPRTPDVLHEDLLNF
ALR inh: inhibitors of human ALR sulfhydryl oxidase, primary screen, biochemical, H2O2 detection, HRP-luminol luminescence, single point. purified ALR, DTT oxidation. inhibition, % (no concentration beside the values). hit rate 3.8% among 290,000;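 active = mean replicate inhibition above about 79%, with every replicate also reaching it, limit read from the data; inconclusive = only one of the two criteria met; inactive = mean below limit and not every replicate reaching it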
Target sequence (P55789 whole entry, looked up): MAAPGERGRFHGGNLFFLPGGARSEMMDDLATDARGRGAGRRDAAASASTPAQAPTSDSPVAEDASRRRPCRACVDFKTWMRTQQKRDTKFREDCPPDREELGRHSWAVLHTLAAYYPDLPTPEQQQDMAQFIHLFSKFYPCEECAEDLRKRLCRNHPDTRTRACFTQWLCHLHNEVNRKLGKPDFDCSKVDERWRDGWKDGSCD
* hit, by the source's call; ? = inconclusive; / = no result shown. An excerpt weighted towards active compounds, which were near 5.2% of everything screened.

SMILES	M18AAP inhibitor	EBNA-1 inh	HCV core dimer	HCV NS3 hel inh	ZTA DNA inh	ALR inh
O=C(CSc1nc(=O)n2ccccc2n1)OCc1ccccc1	/	-1	4	/	-2	2
CC(=O)c1cccc(NC(=O)CSCc2ccccc2)c1	0	-2	-2	3	-4	97*
O=C(NCc1ccccc1)/C(=C\c1ccc(O)cc1)NC(=O)c1ccco1	7	2	-9	-2	-24	97*
CCOC(=O)c1sc(=S)n(CC)c1N	1	3	-2	-5	11	99*
O=C(CN(C(=O)CCC(=O)Nc1ccccn1)c1cccc(F)c1)NCc1ccco1	1	8	0	8	-4	-5
Cc1cccc(C)c1NC(=O)CNC(=O)c1c(-c2ccccc2)noc1C	/	/	/	/	-10	/
O=C(Nc1nnc(C2CC2)s1)C1Cc2ccccc2CN1S(=O)(=O)c1cccs1 (stereo not given)	2	2	67*	-3	3	-8
COc1ccc(-c2nc(CSCC(=O)N3CCN(C)CC3)c(C)o2)cc1OC	-3	-4	-2	-3	-4	99*
Cc1ccc(S(=O)(=O)NNC(=O)c2ccncc2)cc1	11	-2	-6	-1	5	67
O=C(O)c1ccc(N/N=C/c2cc(Br)cs2)cc1	9	-4	-19	12	-8	98*
CC1CCN(C(=O)CSc2nc(C(C)C)nc3c2c(=O)n(C)c(=O)n3C)CC1	-5	0	7	5	-20	-4
CCC(=O)Nc1ccc2ccccc2c1	6	5	-2	1	5	-20
Cc1coc2cc3oc(=O)c(Cc4ccccc4)c(C)c3cc12	0	-19	5	10	-14	-5
Nn1c(Cc2ccccc2)n[nH]c1=S	22	0	-1	-2	7	95*
CC(=O)c1ccc(S(=O)(=O)Nc2cccc(-c3ccc(N4CCOCC4)nn3)c2)cc1	/	-7	7	/	-5	/
O=C(O)c1cc(N/N=C/c2ccc(N3CCOCC3)cc2)ccc1Cl	-7	-6	-9	24	-3	97*
COc1ccc(-c2nc(NC(=O)CSCCO)sc2C)cc1	-8	3	1	-16	1	98*
O=C(CNC(=S)NC(=O)c1ccco1)c1ccccc1	29*	2	0	-5	-1	12
Cc1ccc(C2C(C=Nc3c(C)n(C)n(-c4ccccc4)c3=O)=C(c3ccccc3)Oc3ccccc32)cc1 (stereo not given)	4	-6	46*	1	-11	2
Nc1ccc2nc(-c3ccc(Cl)cc3)[nH]c2c1	/	0	-58	/	-3	99*
O=C(CCn1c(=S)[nH]c2cc3c(cc2c1=O)OCO3)N1CCN(C2CCCCC2)CC1	4	/	/	-1	/	/
Fc1ccc(Oc2ccc3nnc(C(F)(F)F)n3n2)cc1	-7	3	0	-12	6	-5
COc1ccc(S(=O)(=O)CCC(=O)NCc2ccc(C)o2)cc1	-11	11	-1	4	4	86*
O=[N+]([O-])c1ccc(O)c(/C=N/Nc2nc3ccccc3[nH]2)c1	9	-4	-32	-11	1	89*
O=C(COc1ccc(Cl)cc1Cl)Nn1c(=S)[nH]c2ncccc2c1=O	-7	10	2	0	4	?
SMILES	M18AAP inhibitor	EBNA-1 inh	HCV core dimer	HCV NS3 hel inh	ZTA DNA inh	ALR inh
C=CCN1C(=O)/C(=c2\sc3nc(=O)c(Cc4ccccc4Cl)nn3c2=O)c2ccccc21	-12	0	-1	12	-3	96*
CN(C)S(=O)(=O)c1cc(NC(=O)C2=COCCO2)ccc1Cl	/	/	/	/	-2	-10
CC(=O)Nc1ccc(-c2nc3cc(Cl)ccc3o2)cc1	1	3	-4	-3	7	12
CCC(C)(CC(=O)Nc1nccs1)c1ccccc1 (stereo not given)	-2	19	3	-11	9	1
Cc1noc(C)c1COc1ccc(C(=O)N2CCN(S(=O)(=O)c3cccc(F)c3)CC2)cc1	/	/	/	/	/	-8
NNc1nc(-c2ccccc2)cs1	24	10	1	-2	-10	99*
O=C1CCC(C(=O)N2CCN(c3cnccn3)CC2)CN1CCc1cccc(F)c1 (stereo not given)	2	8	-1	5	-5	-4
c1csc(-c2nc3ccccn3c2NC2CCCCC2)c1	0	-5	2	-11	-7	94*
Cc1ccc2oc(=O)c(/C=C(\O)C(C)(C)C)nc2c1	23	-17	-2	17	-10	36
Cc1ccc(CN(CC(O)COc2cccc3[nH]cc(C)c23)C(C)(C)C)cc1 (stereo not given)	-4	-6	-11	-18	-1	-65
COc1ccc(NC(=O)CSc2nc(O)c(Cc3ccccc3)c(=O)[nH]2)cc1	2	11	-2	6	-22	99*
Nc1nnc(SCC(=O)N2CCN(c3ccccc3)CC2)s1	2	-7	-1	4	11	99*
CC1=C(C(=O)NC2CCCc3c2cnn3-c2ccc(F)cc2F)OCCO1 (stereo not given)	-9	-7	7	4	-11	89*
CCOC(=O)c1sc(NC(=O)Cc2ccc(C)cc2)nc1C	2	-9	2	-7	-2	-1
CC(C)CC[n+]1ccccc1/C=C/c1ccc(N(C)C)cc1	14	-7	-9	-23	2	99*
Cc1oc(-c2ccccc2)cc1C(=O)Nc1cccc(C(=O)O)c1	4	0	2	21	6	84*
Cc1ccccc1C(=O)Nc1scc(-c2ccc(Br)cc2)c1C(=O)O	/	5	24	/	5	-1
COc1ccc(C(=O)Nc2nc3ccc(OC)cc3s2)cc1	6	/	/	-9	/	-25
Cc1ccc(-c2cc3c(N=O)c4ccccc4c-3n[nH]2)cc1	-13	16	5	8	5	-2
CCOc1ccc(NC(=S)NC(C)C(c2ccccc2)N2CCN(C)CC2)cc1 (stereo not given)	2	-5	-1	-24	-3	-10
